Screens as filed in PubChem BioAssay.
The list is not random: actives were taken first. Their share in the collection is about 6.8%.
DUSP1 inh = human dual specificity phosphatase 1 inhibition | P28562 | recombinant MKP-1, OMFP hydrolysis fluorescence | inhibition, %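 (compounds tested at a single concentration somewhere between 10 and 100 µM)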 | hit rate 0.15% among 65,000 | AID 374;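 active means inhibition above about 50%, limit read from the data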;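 further: 0% = DMSO max control wells and 100% = wells with enzyme stopped by NaOH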
Target sequence (P28562 whole entry, looked up): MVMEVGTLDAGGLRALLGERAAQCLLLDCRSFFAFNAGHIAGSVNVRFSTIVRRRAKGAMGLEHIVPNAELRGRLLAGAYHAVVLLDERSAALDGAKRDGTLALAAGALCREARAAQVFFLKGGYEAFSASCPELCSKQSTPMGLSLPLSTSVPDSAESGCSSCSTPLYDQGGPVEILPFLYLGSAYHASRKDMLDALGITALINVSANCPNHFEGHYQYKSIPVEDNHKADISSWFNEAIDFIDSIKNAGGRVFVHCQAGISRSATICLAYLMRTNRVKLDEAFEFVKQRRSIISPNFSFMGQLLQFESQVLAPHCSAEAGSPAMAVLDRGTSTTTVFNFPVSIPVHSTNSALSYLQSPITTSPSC
Cdc25B inh = inhibitors of human Cdc25B phosphatase. hit rate 0.1% among 65,000. recombinant Cdc25B, OMFP fluorescence Ex485/Em525. AID 368. inhibition, %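 (compounds tested at 10 µM final in the well)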; in the data active means inhibition above about 50%
HER2 expr 66K = Her2 kinase expression inhibition. AID 645. P04626. hit rate 0.69% among 65,000. SKBR-3 HER2 protein level, AlphaScreen, 18-24 h; stronger effect = lower value. HER2 level % of control, % at 10 µM;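 active means HER2 level under 5% of the carrier-only control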;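 further: 100% = DMSO carrier and 0% = 500 nM PU-H71 HSP90 inhibitor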
M1 ag = M1 muscarinic receptor agonism. CHO-M1 cells, Fluo-4 calcium fluorescence, agonist mode; stronger effect = higher value. B-score at 10 µM. hit rate 3% among 64,000;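 active means fluorescence rise, raw or as B-score row- and column-corrected plate score, outside the 99.7% band of its plate's samples, either direction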
M1 antagonist = antagonists of rat M1 muscarinic receptor; P08482; CHO-M1 cells, Fluo-4 calcium, ACh EC80 antagonist mode; stronger effect = lower value; B-score at 10 µM; hit rate 3.4% among 64,000;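 active means calcium fluorescence response, raw or row-and-column corrected B-score, differing from the plate sample mean either way at a set confidence level, mostly lower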
HEK293 NFkB inh = inhibitors of the PMA/ionomycin-induced NF-kB reporter in HEK293 cells | HEK-293 NF-kB luciferase reporter, luminescence | inhibition, % at 3 µM | hit rate 0.21% among 62,000;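 active means inhibition above the mean of all tested compounds plus 3 SD, cut at about 40% in these data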;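 further: 0% = stimulated DMSO wells and 100% = 10 µM reference inhibitor 5653914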
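System: NF-kB luciferase reporter HEK-293 cells | Replication: Single test | Control set: DMSO vs reference inhibitor | Evaluation: % inhibition | Schedule: 1 h pretreatment, 16 h stimulation, 37 °C | Probe or stimulus: PMA with ionomycin | Compound dosing: One dose, 3 µM | Detection: Luciferase luminescence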
M1 antag conf = confirmation of rat M1 muscarinic receptor antagonists. hit rate 43% among 1,700. calcium response (max-min fluorescence) at 10 µM. AID 677. CHO-M1 cells, Fluo-4 calcium, ACh EC80 antagonism; stronger effect = lower value. shares compounds with M1 antagonist;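 active means calcium response below the same-plate mean of wells given acetylcholine alone at its 80%-effect dose, minus 3 SD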;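 further: raw fluorescence intensity difference in arbitrary instrument units and not normalized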
mGluR4 antag = mGluR4 (human) activity, M1 antagonist secondary assay; fluorescence response (max-min) at 10 µM; hit rate 0.9% among 1,700; AID 678; shares compounds with M1 antagonist; CHO-mGluR4 calcium flux, Fluo-4 fluorescence, glutamate EC80; stronger effect = lower value;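 active means fluorescence response below the plate's average for near-maximal glutamate wells, less 3 SD of those wells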;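 further: raw unnormalized fluorescence span taken in the window right after glutamate addition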
Active calls of the source: *; . = not tested or not shown.

SMILES	DUSP1 inh	Cdc25B inh	HER2 expr 66K	M1 ag	M1 antagonist	HEK293 NFkB inh	M1 antag conf	mGluR4 antag
O=c1cc(CN2CCN(Cc3ccccc3)CC2)c2cc(Cl)ccc2o1	-19	-9	88	0.39	-0.62	12	.	.
Cc1cc(C)c2c(n1)nn1c(N3CCN(c4ccccc4C)CC3)cc(C)nc21	5	-14	59	0.15	0.36	8	.	.
CCCc1cc(=O)[nH]c(SCC(=O)N(C)C2CCS(=O)(=O)C2)n1 (configuration not stated)	21	-24	94	-1.1	-0.0071	9	.	.
c1ccc2c(c1)[nH]c1c(N3CCOCC3)ncnc12	11	-1	93	0.83	-1	9	.	.
O=C(Cc1ccccc1)Nc1cccc(-c2nc3ncccc3o2)c1	4	-10	88	-0.35	-0.18	15	.	.
Cc1nc(NC2=NCN(C3CCCCC3C)CN2)nc2ccccc12 (configuration not stated)	-23	-7	76	-1.3	-4.9*	10	258*	186
O=C(Cn1c(=O)oc2cc(S(=O)(=O)N3CCCCCC3)ccc21)NC1CCCCC1	5	-2	90	-0.0031	0.079	8	.	.
CN1CCN(CCC(=O)Nc2ccc(OCc3ccccc3)cc2)CC1	-1	12	103	-1.7	-1.7*	-5	557	258
COC(=O)C(C(=O)N1CCN(C)CC1)C1CCCCCC1 (configuration not stated)	-7	3	88	-0.41	-3.3*	28	527	228
Cc1ccc(S(=O)(=O)NC(CC(=O)NCc2ccco2)c2ccco2)cc1 (configuration not stated)	0	5	108	-1	-4.7*	11	684	197
CCc1ccccc1N1CCN(S(=O)(=O)c2ccc(F)c(C)c2)CC1	0	-11	95	3	-0.79	-11	.	.
CC1CCN(S(=O)(=O)c2ccc(S(=O)(=O)NCC(=O)C(C)(C)C)cc2)CC1	0	2	95	0.11	-0.26	13	.	.
N#Cc1nn(-c2ccccc2)nc1N1CCCCC1	-24	-10	105	0.72	-1.1	-3	.	.
Cn1c(=O)cc(SCC(=O)N2CCN(Cc3ccc4c(c3)OCO4)CC2)c2ccccc21	40	-9	108	0.46	-2.1*	5	474*	195
CN(C)S(=O)(=O)c1cccc(CSc2cccc[n+]2[O-])c1	-11	2	120	0.77	-2.2*	6	666	184
COc1ccc(S(=O)(=O)c2ccc(OC)c(OC)c2)cc1OC	9	-4	98	-0.11	0.83	24	.	.
CCC1CCCCN1S(=O)(=O)c1ccc(C(=O)Nc2nnc(-c3ccccc3Cl)o2)cc1 (configuration not stated)	15	28	113	0.061	-0.11	-5	.	.
Brc1cccc(-c2cnc3n2CCCCC3)c1	-6	2	132	-0.59	-12*	.	81*	177
Cc1[nH]c2ccccc2c1/C=N/n1cnnc1	10	-5	91	-0.022	0.66	-8	.	.
CC(=O)c1cccc(OCC(=O)c2cc(C)n(-c3cc(C)on3)c2C)c1	12	-3	94	0.9	-0.39	9	.	.
COc1ccc(-c2nc(CSCC(=O)N3CCc4ccccc4C3)c(C)o2)cc1OC	-2	-5	86	-0.14	-0.043	3	.	.
CC(C)Cn1c(-c2ccc(Cl)cc2)cnc1SCC(=O)N1CCOCC1	25	-27	104	0.92	0.067	8	.	.
Cc1ccc2nc3ccc(N4CCCC4)nn3c(=O)c2c1	-17	-3	66	-0.03	-1	-21	.	.
CC(=O)Nc1ccc(OC(F)(F)C(F)C(F)(F)F)c(NC(C)=O)c1 (configuration not stated)	3	0	150	-0.11	2.4	-1	.	.
CCNC(=O)c1cc2c(=O)n3cccc(C)c3nc2n(Cc2ccc(C)cc2)c1=N	23	-11	83	0.79	-2.9*	17	609	198
SMILES	DUSP1 inh	Cdc25B inh	HER2 expr 66K	M1 ag	M1 antagonist	HEK293 NFkB inh	M1 antag conf	mGluR4 antag
COCCCNC(=O)CSC1=Nc2ccccc2C2=NC(CC(=O)NCc3ccccc3)C(=O)N12 (configuration not stated)	13	-16	114	0.033	-2.5*	9	678	246
CCOC(=O)Cc1csc(NC(=O)CCc2ccc(S(=O)(=O)N3CCOCC3)cc2)n1	0	7	86	0.66	-3.1*	16	571	216
COc1ccc(O)c(-c2cc(-c3cccs3)[nH]n2)c1	-3	6	40	0.36	0.6	8	.	.
COCC(C)n1c(C)cc(C(=O)COC(=O)c2c(C)nn(-c3ccccc3)c2C)c1C (configuration not stated)	7	-5	96	-0.45	-0.85	5	.	.
CC(c1ccccc1)n1cc(C(=O)NCc2ccncc2)nn1 (configuration not stated)	4	2	92	0.22	-0.27	6	.	.
CN1CCCN=C1COC(=O)C(O)(c1ccccc1)C1CCCCC1 (configuration not stated)	-21	15	113	0.51	-16*	.	26*	247
CCn1cc(C(=O)NCCCN2CC(C)CC(C)C2)c2cc(OC)c(OC)cc2c1=O (configuration not stated)	.	.	120	-0.65	-1.8*	3	595	196
O=C(Nc1ccncc1)C1CCCN(S(=O)(=O)c2cccc3cccnc23)C1 (configuration not stated)	-2	3	77	-0.92	-0.015	27	.	.
O=C(Cn1nnc(-c2cccc(C(F)(F)F)c2)n1)N1CCOCC1	7	-7	76	-0.77	-2.1*	9	661	182
Cc1noc(C)c1COC(=O)c1cccnc1SCC(=O)Nc1ccc2c(c1)OCO2	1	5	73	-1.6	-6.2*	11	132*	242
COCCNC(=O)CSc1nc2ccccc2c(=O)n1CCCC(=O)NCc1ccccc1	3	-16	93	-0.73	0.5	14	.	.
CCn1c2c(c3cc(Cl)ccc31)CCCC2=O	4	-5	102	-0.57	0.15	6	.	.
N#CCc1nnc2n1-c1ccccc1CCC2	-9	-6	63	-0.029	-0.17	5	.	.
COc1ccc(-n2nnnc2SCC(=O)Nc2cccc(C)n2)cc1OC	13	-5	91	-0.058	0.35	11	.	.
COC(=O)c1ccc(Oc2nc(N3CCCCC3)nc(N3CCOCC3)n2)cc1	24	-3	105	-0.92	-2.3*	18	457	186
COc1ccc(S(=O)(=O)N2CCCC2C(=O)Nc2nnc(-c3cccnc3)s2)cc1 (configuration not stated)	25	5	104	-0.56	-1.9*	9	583	270
CCOC(=O)c1ccc(N2C(=O)C3C(C2=O)C(C(=O)c2ccc(Cl)cc2)N2CCCC32)cc1 (configuration not stated)	5	3	78	0.33	-1.7*	4	514	218
O=S(=O)(NCc1ccco1)N1CCOCC1	15	-3	105	-0.53	-0.44	5	.	.
